Results from ChEMBL document CHEMBL1933043.

Experiments:
[1] = Therapeutic index, ratio of TD50 for MDCK cells to ED50 for influenza A virus (A/swine/OH/511445/2007(H1N1)) Oh7; format: cell-based; settings: dog, read-out: Ratio TD50/ED50
Summary of the method: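 MDCK cells infected with swine influenza A/swine/OH/511445/2007 (H1N1, Oh7) and incubated with compound at 0.1–150 μM plus trypsin (10 μg/mL) for up to 4 days. Cytopathic effect was scored, and replication was confirmed by immunofluorescence and Western blot against viral nucleoprotein or whole virus. ED50 is the dose giving 50% virus reduction, and TD50 the dose giving 50% cell death. TI is TD50/ED50.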

[2] = system: Influenza A virus; assay: Antiviral activity against influenza A virus (A/swine/OH/511445/2007(H1N1)) Oh7 infected in MDCK cells assessed as inhibition of viral replication after 4 days by quantitative RT-PCR; format: functional; settings: (A/swine/OH/511445/2007(H1N1)) Oh7, MDCK, 96 h, read-out: ED50 (the source's name)
[3] = Cytotoxicity against MDCK cells after 4 days; format: cell-based, Canis lupus familiaris; settings: dog, read-out: TD50
Summary of the method: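 MDCK cells exposed to compounds at 0.1–150 μM with trypsin (10 μg/mL) for up to 4 days. Cells were inspected microscopically. TD50 was taken as the dose causing 50% cell death.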

Compound | selectivity ratio [1] | EC50 [2] [µM] | CC50 at 96 h [3] [µM]
O=C(Oc1c(-c2ccc(O)c(O)c2)oc2cc(O)cc(O)c2c1=O)c1cc(O)c(O)c(O)c1 | 9.9 | 9.1 | 90.2
O=C(Oc1c(-c2ccc(O)c(O)c2)oc2cc(O)cc(O)c2c1=O)c1cc(O)ccc1O | 2.3 | 19.4 | 45.2
Nc1cc(C(=O)Oc2c(-c3ccc(O)c(O)c3)oc3cc(O)cc(O)c3c2=O)ccc1O | 2.7 | 22.6 | 60.1
Nc1ccc(C(=O)Oc2c(-c3ccc(O)c(O)c3)oc3cc(O)cc(O)c3c2=O)cc1O | 2.3 | 24.1 | 54.8
O=C(Oc1cc(-c2oc3cc(O)cc(O)c3c(=O)c2O)ccc1O)c1cc(O)c(O)c(O)c1 |  | > 50 | 
NCCCOc1cc(-c2oc3cc(O)cc(O)c3c(=O)c2O)ccc1O |  | > 50 | 
CCCOc1cc(O)cc2oc(-c3ccc(O)c(O)c3)c(O)c(=O)c12 |  | > 50 | 
O=c1c(OCc2ccccc2)c(-c2ccc(OCc3ccccc3)c(OCc3ccccc3)c2)oc2cc(OCc3ccccc3)cc(O)c12 |  | > 50 | 
O=C(O[C@@H]1Cc2c(O)cc(O)cc2O[C@@H]1c1cc(O)c(O)c(O)c1)c1cc(O)c(O)c(O)c1 [EPIGALOCATECHIN GALLATE] | 5.5 | 8.3 | 45.5
O=c1c(O[C@@H]2O[C@H](CO)[C@@H](O)[C@H](O)[C@H]2O)c(-c2ccc(O)c(O)c2)oc2cc(O)cc(O)c12 [ISOQUERCETIN] | 37.6 | 1.2 | 45.1
O=c1c(O)c(-c2ccc(O)c(O)c2)oc2cc(O)cc(O)c12 [QUERCETIN] | 1.7 | 48.2 | 83.4
